# In article PMC6286650 (EBioMedicine, 2018):
# Legend:
# C57 wild type mice = test: Isoproterenol-induced myocardial ischemia model in wild type mice; assay type: in vivo
# In short: (§1)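 Wild-type C57 or cre-lox transgelin knockout C57/BL6 mice, 24 per genotype, were split into normal, model and two treatment groups. Test compound was given orally at 10 mg/kg daily for one week; normal and model groups got saline. On day 5, isoproterenol 3 mg/kg i.p. was given (saline for normal group). After day 7, mice were anaesthetized with chloral hydrate for a three-needle-electrode ECG on a 40–42 °C pad.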
# actin [1] = assay type: biochemical; conditions: actin/transgelin plus compound
# [2] = system: isolated myocardial tissue; test: Stimulation of isolated myocardial tissue
# F-actin [3] = test: F-actin features in cells; assay type: cell-based, human; conditions: versus control group
# transgelin = transgelin (Homo sapiens, UniProt Q01995); test: Biacore; conditions: Biacore binding to transgelin, 25 °C, CM5 chip, NA = no activity
# In short: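 CM5 chip at 25 °C with PBS-EP running buffer. Transgelin was amine-coupled by EDC/NHS, the same way as actin (0.4 mg/mL in 10 mM phosphate pH 7.4, 12 min, then 1 M ethanolamine pH 8.5; about 4000 RU). Test compound was run over protein and blank channels at 0–25 uM at 20 μL/min. Association 3 min, dissociation 300 s; regeneration with 10 mM glycine-HCl pH 2.5.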
# transgelin and actin = assay type: binding; conditions: disregarding the effect of SAA
# HVSMCs = assay type: cell-based, human; conditions: 10 μM
# actin [4] = test: Multi-angle light scattering of actin aggregation; assay type: biochemical; conditions: in presence of transgelin
# actin [5] = test: Hypoxia-induced actin degradation, fluorescence intensity; assay type: cell-based; conditions: hypoxic group 264
# F-actin [6] = test: F-actin fluorescence under actin inhibitor; assay type: cell-based
# CASMCs = test: Cell contraction and F-actin formation in CASMCs; assay type: cell-based; conditions: 10 μM
# In short: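 Coronary artery smooth muscle cells came from primary culture in DMEM with 10% foetal bovine serum. They were treated with test compound at 10 μM, and relative cell length and F-actin formation were assessed against untreated control.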
# transgelin (−/−) mice = test: Isoproterenol-induced myocardial ischemia model in transgelin; assay type: in vivo; conditions: 10 mg/kg
# In short: as §1
# [7] = isoproterenol-treated model group, ISO 3 mg/kg i.p.
# Sequence of transgelin (Q01995 whole entry): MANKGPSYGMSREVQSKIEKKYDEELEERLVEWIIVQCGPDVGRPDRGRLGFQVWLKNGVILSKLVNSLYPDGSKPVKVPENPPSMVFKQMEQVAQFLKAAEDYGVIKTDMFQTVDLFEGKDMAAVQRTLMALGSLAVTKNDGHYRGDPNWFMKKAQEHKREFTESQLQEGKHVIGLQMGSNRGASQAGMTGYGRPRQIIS
compound,measurement,setting,value
CC(C)NCC(O)c1ccc(O)c(O)c1 (stereo not shown) [isoproterenol],Serum AST level compared to normal group,C57 wild type mice; [7],237% ± 19%
same,Serum CK level compared to normal group,C57 wild type mice; [7],166% ± 14%
same,Serum CK-MB level compared to normal group,C57 wild type mice; [7],165% ± 24%
same,Serum LDH level compared to normal group,C57 wild type mice; [7],174% ± 14%
"O=C(/C=C/c1ccc(O)c(O)c1/C=C/c1ccc(O)c(O)c1)O[C@H](Cc1ccc(O)c(O)c1)C(=O)O [SAA, salvianolic acid A]",Actin polymerization,actin [1],marked increase in actin polymerization
same,Stimulation effect on isolated myocardial tissue,[2],no stimulation effect
same,"F-actin area, F-actin percentage area, total F-actin length and average F-actin length",F-actin [3],increased
same,Kd,transgelin,7.11 µM
same,Heart infarction ratio,"C57 wild type mice; 10 mg/kg oral daily for 7 days, wild type MI mice 11.2%",4%
same,Protein binding signal of transgelin and actin when SAA was added,transgelin and actin,1.3 times
same,Co-localization of transgelin and actin,HVSMCs; control approximately 57%,78%
same,Average length of VSMCs,HVSMCs; control approximately 90 μm,~80 μm
same,Polymerization (aggregation) of actin,actin [4],further enhanced
same,Actin fluorescence intensity,actin [5],453
same,F-actin fluorescence intensity,"F-actin [6]; co-treatment with vincristine, vincristine alone 139",373
same,Relative length of CASMCs,CASMCs,declined
same,"CK, CK-MB, AST and LDH levels relative to transgelin (−/−) MI model group",transgelin (−/−) mice,not significantly changed
same,Therapeutic effect on myocardial ischemia,transgelin (−/−) mice,no therapeutic effect
"CC[C@]1(O)C[C@H]2CN(CCc3c([nH]c4ccccc34)[C@@](C(=O)OC)(c3cc4c(cc3OC)N(C=O)[C@H]3[C@@](O)(C(=O)OC)[C@H](OC(C)=O)[C@]5(CC)C=CCN6CC[C@]43[C@@H]65)C2)C1 [vincristine, reference compound]",F-actin fluorescence intensity,"F-actin [6]; vincristine alone, control 395",139
